Data published in ChEMBL document CHEMBL4725448, “Substituted Azabicyclo[2.2.1]heptanes as Selective Orexin-1 Antagonists: Discovery of JNJ-54717793” (ACS Med Chem Lett, 2020).
Converted amounts (≈) assume the structure as drawn.

What was measured:
[1] = Stability in rat liver microsomes assessed as extraction ratio; type: ADME, Microsome; details: read-out: ERH
Summary of the method: (§1)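 Metabolic stability in human or rat liver microsomes, expressed as extraction ratios.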

Orexin receptor type 2 = biological target: T1, Orexin receptor type 2 (Homo sapiens, UniProt O43614); experiment: Binding affinity to human OX2R
T1 sequence (O43614 whole entry): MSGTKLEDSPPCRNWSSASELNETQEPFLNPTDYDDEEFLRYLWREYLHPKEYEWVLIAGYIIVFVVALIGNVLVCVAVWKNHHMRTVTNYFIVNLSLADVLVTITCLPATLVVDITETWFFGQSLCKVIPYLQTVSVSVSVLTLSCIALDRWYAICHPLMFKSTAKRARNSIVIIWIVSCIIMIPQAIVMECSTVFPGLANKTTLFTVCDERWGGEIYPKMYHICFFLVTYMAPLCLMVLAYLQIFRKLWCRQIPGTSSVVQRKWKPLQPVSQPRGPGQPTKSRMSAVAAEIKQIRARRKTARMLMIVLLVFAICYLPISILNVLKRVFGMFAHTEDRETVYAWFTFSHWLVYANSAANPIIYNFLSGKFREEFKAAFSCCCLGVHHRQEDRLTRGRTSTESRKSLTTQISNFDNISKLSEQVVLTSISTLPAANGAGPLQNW

[2] = Stability in human liver microsomes assessed as extraction ratio; type: ADME, Microsome; details: read-out: ERH; summary of the method: as §1
[3] = biological target: T2, Orexin/Hypocretin receptor type 1 (Homo sapiens, UniProt O43613); experiment: Binding affinity to human […]
T2 sequence (O43613 whole entry): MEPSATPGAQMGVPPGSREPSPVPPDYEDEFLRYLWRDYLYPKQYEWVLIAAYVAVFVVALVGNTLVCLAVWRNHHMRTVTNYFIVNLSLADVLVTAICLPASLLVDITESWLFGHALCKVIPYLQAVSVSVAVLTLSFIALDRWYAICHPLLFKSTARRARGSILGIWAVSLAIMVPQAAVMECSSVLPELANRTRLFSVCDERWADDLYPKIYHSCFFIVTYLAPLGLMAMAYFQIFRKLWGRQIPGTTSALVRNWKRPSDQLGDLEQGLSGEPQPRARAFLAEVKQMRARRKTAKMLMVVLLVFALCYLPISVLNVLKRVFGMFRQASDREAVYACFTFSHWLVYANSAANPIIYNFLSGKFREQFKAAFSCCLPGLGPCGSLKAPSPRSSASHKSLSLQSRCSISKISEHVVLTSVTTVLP

[4] = Ex vivo receptor occupancy at OX1R in Sprague-Dawley rat brain tenia tecta using [3H]SB-674042 labelling at 30 mg/kg, po measured after 0.5 hrs by autoradiography; type: functional
Summary of the method: (§2)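 Ex vivo OX1R binding autoradiography in rat tenia tecta after a 30 mg/kg po dose; percent occupancy read at 0.5 and 2 h.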

[5] = Ex vivo receptor occupancy at OX1R in Sprague-Dawley rat brain tenia tecta using [3H]SB-674042 labelling at 30 mg/kg, po measured after 2 hrs by autoradiography; type: functional; summary of the method: as §2
[6] = Drug concentration in Sprague-Dawley rat plasma at 30 mg/kg, po after 0.5 hrs by LC-MS/MS analysis; type: ADME, organism-based
Summary of the method: (§3)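 Brain and plasma levels (ng/mL) sampled 0.5 h after oral dosing at 10 or 30 mg/kg, alongside the ex vivo tenia tecta occupancy study.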

[7] = Drug concentration in Sprague-Dawley rat brain at 30 mg/kg, po after 0.5 hrs by LC-MS/MS analysis; type: ADME, organism-based; details: read-out: Ct; summary of the method: as §3
[8] = Permeability across basolateral to apical side in MDCK cells; type: ADME, cell-based, Canis lupus familiaris; details: dog
[9] = Ex vivo receptor occupancy at OX1R in Sprague-Dawley rat brain tenia tecta using [3H]SB-674042 labelling at 10 mg/kg, po measured after 6 hrs by autoradiography; type: functional
Summary of the method: (§4)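 Rats received a single oral dose, and OX1R occupancy was measured by ex vivo binding autoradiography in brain tenia tecta sections at 0.5, 2 and 6 h after dosing. Occupancy is expressed as percent. Brain and plasma drug levels (ng/mL) were also sampled at the 0.5 h time point.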

[10] = Protein binding in human plasma assessed as free fraction; type: ADME, cell-free
[11] = Ex vivo receptor occupancy at OX1R in po dosed rat tenia tecta after 60 mins; type: functional, organism-based; details: 1 h
[12] = Protein binding in rat plasma assessed as free fraction; type: ADME, cell-free
[13] = Drug concentration in Sprague-Dawley rat brain at 10 mg/kg, po after 0.5 hrs by LC-MS/MS analysis; type: ADME, organism-based; details: read-out: Ct; summary of the method: as §3
PXR (NR1I2) = biological target: T3, PXR (NR1I2) (Homo sapiens, UniProt O75469); experiment: Induction of human PXR at 10 uM relative to control; type: ADME; details: read-out: Activity
T3 sequence (O75469 whole entry): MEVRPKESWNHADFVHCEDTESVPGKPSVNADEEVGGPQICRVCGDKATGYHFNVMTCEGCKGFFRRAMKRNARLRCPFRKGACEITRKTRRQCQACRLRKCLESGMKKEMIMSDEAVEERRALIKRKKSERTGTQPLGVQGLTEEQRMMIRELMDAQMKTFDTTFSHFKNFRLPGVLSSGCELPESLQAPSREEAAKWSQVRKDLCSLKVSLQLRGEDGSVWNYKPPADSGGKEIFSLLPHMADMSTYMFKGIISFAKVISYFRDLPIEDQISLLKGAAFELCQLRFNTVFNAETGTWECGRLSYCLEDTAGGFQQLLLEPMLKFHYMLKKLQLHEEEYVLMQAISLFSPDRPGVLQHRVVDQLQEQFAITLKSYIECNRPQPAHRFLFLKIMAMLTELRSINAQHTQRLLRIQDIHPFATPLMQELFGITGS
Summary of the method: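 Human PXR activation as an indirect measure of CYP3A4 induction, at 10 μM, expressed as % of rifampicin control activation.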

[14] = Protein binding in rat brain assessed as free fraction; type: ADME, tissue-based
[15] = Drug concentration in Sprague-Dawley rat plasma at 10 mg/kg, po after 0.5 hrs by LC-MS/MS analysis; type: ADME, organism-based; summary of the method: as §3
[16] = Ex vivo receptor occupancy at OX1R in Sprague-Dawley rat brain tenia tecta using [3H]SB-674042 labelling at 10 mg/kg, po measured after 2 hrs by autoradiography; type: functional; summary of the method: as §4
[17] = Ex vivo receptor occupancy at OX1R in Sprague-Dawley rat brain tenia tecta using [3H]SB-674042 labelling at 10 mg/kg, po measured after 0.5 hrs by autoradiography; type: functional; summary of the method: as §4
[18] = Permeability across apical to basolateral side in MDCK cells; type: ADME, cell-based, Canis lupus familiaris; details: dog
Homo sapiens = organism: Homo sapiens; experiment: Selectivity index, ratio of Ki for human OX2R to Ki for human OX1R

| SMILES | hepatic extraction ratio [1] | Ki (Orexin receptor type 2) | hepatic extraction ratio [2] | Ki [3] | also measured |
| --- | --- | --- | --- | --- | --- |
| Cc1ccc(-c2ncccn2)c(C(=O)N2[C@@H]3CC[C@H]2[C@H](COc2ccccn2)C3)n1 | 0.82 | 230 nM | 0.61 | 19 nM | – |
| Cc1ccc(-c2ncccn2)c(C(=O)N2C3CCC2C(COc2ccc(F)cn2)C3)c1 (racemic) | 0.89 | 40 nM | 0.91 | 8.7 nM | – |
| O=C(c1cc(F)ccc1-n1nccn1)N1C2CCC1C(COc1ccc(F)cn1)C2 (racemic) | 0.8 | 200 nM | 0.81 | 59 nM | – |
| O=C(c1cccc(F)c1-c1ncccn1)N1C2CCC1C(Oc1cnc(C(F)(F)F)cn1)C2 (racemic) | – | 5500 nM | – | 100 nM | – |
| Cc1ccc(-n2nccn2)c(C(=O)N2[C@@H]3CC[C@H]2[C@H](COc2ccc(F)cn2)C3)n1 | – | – | – | – | Activity [4]: 50%; Activity [5]: 30%; concentration at 0.5 h [6]: 930 ng/mL; concentration at 0.5 h [7]: 313 ng/mL |
| O=C(c1cccc(F)c1-c1ncccn1)N1[C@@H]2CC[C@H]1[C@H](Nc1ncc(C(F)(F)F)cc1F)C2 | 0.8 | 1100 nM | 0.49 | 15 nM | Papp B→A [8]: 71.3 ×10⁻⁶ cm/s; Activity [9]: 46%; fraction unbound [10]: 0.056; EC50 [11]: 0.25 µg/mL (≈ 0.526 µM); ED50 ([11]; po, time 60 min): 4.8 mg/kg; fraction unbound [12]: 0.064; concentration at 0.5 h [13]: 539 ng/mL; activity at 10 µM (PXR (NR1I2)): 39%; fraction unbound [14]: 0.027; concentration at 0.5 h [15]: 837 ng/mL; Activity [16]: 70%; Activity [17]: 81%; Papp A→B [18]: 7.7 ×10⁻⁶ cm/s |
| O=C(c1ccccc1-c1cccs1)N1C2CCC1C(COc1ccc(F)cn1)C2 (racemic) | > 0.92 | 13 nM | > 0.95 | – | – |
| O=C(c1ccccc1-n1nccn1)N1[C@@H]2CC[C@H]1[C@H](Nc1cnc(C(F)(F)F)cn1)C2 | 0.31 | 770 nM | < 0.3 | 30 nM | – |
| O=C(c1ccccc1-n1nccn1)N1C2CCC1C(Nc1ccc(Cl)cn1)C2 (racemic) | > 0.92 | 2130 nM | 0.88 | 96 nM | Ratio Ki (Homo sapiens): 20 |
| O=C(c1cccn2ccnc12)N1CCC(F)(F)[C@@H](Oc2ccc3ccccc3n2)C1 | – | 1010 nM | – | 1.8 nM | – |
| Cc1ccc(-n2nccn2)c(C(=O)N2C3CCC2C(COc2ccc(F)cn2)C3)c1 (racemic) | – | 72 nM | – | – | Activity [4]: 49%; Activity [5]: 43%; concentration at 0.5 h [6]: 55 ng/mL; concentration at 0.5 h [7]: 16 ng/mL |
| O=C(c1ccccc1-n1nccn1)N1C2CCC1C(Oc1ccc(C(F)(F)F)cn1)C2 (racemic) | – | 2700 nM | – | 130 nM | – |
| O=C(c1cccc(F)c1-c1ncccn1)N1C2CCC1C(Oc1ccc(C(F)(F)F)cn1)C2 (racemic) | – | > 10000 nM | – | 130 nM | – |
| Cc1ccc(-n2nccn2)c(C(=O)N2[C@@H]3CC[C@H]2[C@H](COc2ccccn2)C3)n1 | – | – | – | – | Activity [4]: 50%; Activity [5]: 20%; concentration at 0.5 h [6]: 118 ng/mL; concentration at 0.5 h [7]: 8 ng/mL |
| COc1ccc(C[C@H]2c3cc(OC)c(OC)cc3CCN2[C@@H](C(=O)NC(C)C)c2ccccc2)cc1OC | – | – | – | 6 nM | – |
| O=C(c1ccccc1-c1ncccn1)N1[C@@H]2CC[C@H]1[C@H](Nc1cnc(C(F)(F)F)cn1)C2 | 0.38 | 520 nM | < 0.3 | 19 nM | Papp B→A [8]: 68 ×10⁻⁶ cm/s; Activity [9]: 48%; fraction unbound [10]: 0.15; fraction unbound [12]: 0.214; concentration at 0.5 h [13]: 296 ng/mL; activity at 10 µM (PXR (NR1I2)): 18%; fraction unbound [14]: 0.067; concentration at 0.5 h [15]: 1480 ng/mL; Activity [16]: 83%; Activity [17]: 77%; Papp A→B [18]: 1.1 ×10⁻⁶ cm/s |
| O=C(c1cccc(F)c1-c1ncccn1)N1[C@@H]2CC[C@H]1[C@H](Nc1ccc(C(F)(F)F)cn1)C2 | 0.82 | – | 0.75 | – | Activity [9]: 21%; concentration at 0.5 h [13]: 72 ng/mL; concentration at 0.5 h [15]: 586 ng/mL; Activity [16]: 69%; Activity [17]: 70% |
| O=C(c1ccccc1-n1nccn1)N1C2CCC1C(Nc1cnc(C(F)(F)F)cn1)C2 (racemic) | 0.55 | 1250 nM | 0.36 | 62 nM | – |
| O=C(c1nccc2[nH]cnc12)N1CCC(F)(F)[C@@H](Oc2ccc3ccccc3n2)C1 | – | – | – | 5.2 nM | – |
| O=C(c1ccc(F)cc1-c1ncccn1)N1[C@@H]2CC[C@H]1[C@H](Nc1cnc(C(F)(F)F)cn1)C2 | 0.76 | 1700 nM | 0.81 | 61 nM | Activity [4]: 75%; Activity [5]: 17%; concentration at 0.5 h [6]: 257 ng/mL; concentration at 0.5 h [7]: 37 ng/mL |
| O=C(c1ccccc1-n1nccn1)N1C2CCC1C(Nc1ncc(C(F)(F)F)cn1)C2 (racemic) | – | – | – | 180 nM | – |
| Cc1ccc(-n2nccn2)c(C(=O)N2C3CCC2C(Nc2ccc(C(F)(F)F)cn2)C3)n1 (racemic) | > 0.92 | – | 0.93 | 75 nM | – |
| O=C(c1cc(F)ccc1-c1ncccn1)N1C2CCC1C(COc1ccc(F)cn1)C2 (racemic) | 0.76 | 160 nM | 0.81 | 41 nM | – |
| Cc1ccc(-n2nccn2)c(C(=O)N2C3CCC2C(COc2ccc(C(F)(F)F)cn2)C3)n1 (racemic) | – | 420 nM | – | 500 nM | – |
| O=C(c1c(F)cccc1-c1ncccn1)N1[C@@H]2CC[C@H]1[C@H](Nc1cnc(C(F)(F)F)cn1)C2 | – | 560 nM | – | – | Activity [9]: 29%; concentration at 0.5 h [13]: 654 ng/mL; concentration at 0.5 h [15]: 1600 ng/mL; Activity [16]: 43%; Activity [17]: 51% |
| O=C(c1cc(F)ccc1-c1ncccn1)N1[C@@H]2CC[C@H]1[C@H](Nc1cnc(C(F)(F)F)cn1)C2 | – | 730 nM | – | 65 nM | – |
| O=C(c1cccc(F)c1-c1ncccn1)N1[C@@H]2CC[C@H]1[C@H](Nc1ncc(C(F)(F)F)cc1Cl)C2 | 0.83 | 540 nM | 0.61 | 14 nM | – |
| O=C(c1ccccc1-n1nccn1)N1C2CCC1C(Nc1ccc(C(F)(F)F)cn1)C2 (racemic) | 0.87 | 1400 nM | 0.69 | 52 nM | – |
